For 96 compounds, cytotoxicity results are on record in ChEMBL document CHEMBL4513216, “Probing the Open Global Health Chemical Diversity Library for Multistage-Active Starting Points for Next-Generation Antimalarials” (ACS Infect Dis, 2020).

This series in a line: Toxicity liver stage against HepG2, at 10uM. The arrangement: test concentration 10 uM, cell line HepG2-A16-CD81EGFP. The series is classed as cell-based. As to conditions: human, HepG2-A16-CD81EGFP cells; read-out: INHIBITION
The method, boiled down: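 Uninfected HepG2-A16-CD81EGFP cells, 3 × 10^3 per well, 1536-well, plated on prespotted compound at 10 μM final, parasite-free screening media added to match infected plates; puromycin 10 μM positive, DMSO 0.5% negative; run in parallel with 48 h PbLuc assay at 37 °C, 5% CO2; viability by CellTiter-Glo luminescence, normalized to controls.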
Regarding `Cc1ccc(-c2c[nH]c([C@@H]3COCCN3Cc3ncc[nH]3)n2)cc1`, the cytotoxicity at 10 µM was 0.835%.

With `CN1CCN(S(=O)(=O)c2cccc(F)c2)c2ccccc21`, the cytotoxicity at 10 µM was 38.5%.

As for `CO[C@@H]1CN(c2ccccc2)S(=O)(=O)[C@@]12CCN(Cc1ccccc1)C2`, the cytotoxicity at 10 µM worked out at 3.51%.

In the case of `COc1cccc(OC)c1CN1CC(O)CN(S(C)(=O)=O)CC1=O` (stereo unspecified), the cytotoxicity at 10 µM was -82.6%. On to `COc1ccc(-c2noc(C(N)CCSC)n2)cc1OC` (stereo unspecified), for which the cytotoxicity at 10 µM was found to be 11.2%. The same measure for `CSCC[C@@H](CO)NC(=O)c1ccc2nc(NS(C)(=O)=O)sc2c1`: 10.7%; for `O=C(CSC1CCCC1)N1CCN(C(=O)C2CC2c2ccccc2)CC1` (stereo unspecified): -4.74%; for `CC(C)NC(=O)Nc1nc2c(s1)CN(C(=O)NCc1cccs1)CC2`: 33%. Regarding `Cc1noc(CNC(=O)CN(C)c2nc3c(F)cccc3s2)n1`, the cytotoxicity at 10 µM is 3.76%. The same measure for `COC(=O)N1CCc2ccccc2C1C(=O)NCc1ccccn1` (stereo unspecified): -3.01%; for `O=C(C1CCC1)N1C[C@@H]2CN(c3ccccc3)C(=O)[C@@H]2C1`: 1.05%. As for `CC(=O)N1CC2(CCCN2Cc2ccc(Cl)cc2)Cc2ccccc21` (stereo unspecified), the cytotoxicity at 10 µM worked out at 11.9%. On to `CS(=O)(=O)N1CC2(CCN(CC3CCCCC3)CC2)Cc2ccccc21`, for which the cytotoxicity at 10 µM is 6.25%. The same measure for `Cc1ccc(CN(C)Cc2ncc(C(C)(C)C)o2)o1`: -6.58%.

With `N#CCCCn1cnc2c(F)cc(Br)cc2c1=O`, the cytotoxicity at 10 µM is 4.29%.

For `CCc1cc(N2CCC(Nc3ccc4nnc(C)n4n3)CC2)ncn1`, the cytotoxicity at 10 µM turned out to be 4.69%. The same measure for `Cc1c(Br)cccc1NC(=O)N(C)CCO`: -24.5%; for `CCN1CCOC(CNCc2cnc(C(C)(C)C)s2)C1` (stereo unspecified): -2.24%. Then `CC(C(=O)NCc1ccc2c(c1)OCCO2)n1cncn1` (stereo unspecified), with -141%; and `CCCC(C#N)NC(=O)c1sccc1CC` (stereo unspecified), with 12.7%; and `CC(C)(C)NC(=O)C1CCCCN1Cc1nccn1CC(F)(F)F` (stereo unspecified), with 6.21%. As to `CCN(CC)C1CCN(C(=O)Nc2cc(F)c(OC)c(F)c2)C1` (stereo unspecified), the cytotoxicity at 10 µM came out at 4.55%.

As for `CCN1CCCN(S(=O)(=O)c2cc3ccccc3o2)CC1`, the cytotoxicity at 10 µM is 3.53%. For `CNC(=O)NC(=O)CN1CCN(CC2CC2)c2ccccc21`, the cytotoxicity at 10 µM worked out at 10.4%.

For the compound `O=C(CNc1cc(-n2cnnn2)ccc1F)Nc1cc(F)ccc1F`, the cytotoxicity at 10 µM was -4.09%.

Consider `COC(=O)C1CCCN1CC(=O)NCc1ccc(OCC(N)=O)cc1` (stereo unspecified), for which the cytotoxicity at 10 µM amounted to 7.45%.

Take `CCOCCN1CCN(C(C)C(=O)Nc2ccnn2C(C)C)CC1` (stereo unspecified): the cytotoxicity at 10 µM was -7.87%. With `CN(C(=O)NCc1nccn1Cc1ccccc1)C1CC1`, the cytotoxicity at 10 µM is -2.22%. Turning to `NC(=O)NCC1CCCCN1C(=O)c1ccc(Cl)s1` (stereo unspecified), the cytotoxicity at 10 µM is -12.1%.

As for `Cc1ccccc1S(=O)(=O)NC(=O)C1(c2cccc(Cl)c2)CC1`, the cytotoxicity at 10 µM was 1.97%. Consider `O=C(Nc1cc(CSCCO)ccn1)c1cc2ccccc2[nH]1`, for which the cytotoxicity at 10 µM was 17.3%. Then `COc1ccc(N(Cc2ccco2)C(=O)C2CCCO2)cc1F` (stereo unspecified), with -3.51%; and `Cc1cc(C(C)NC(=O)Cn2nc(C)c3ccccc3c2=O)c(C)o1` (stereo unspecified), with -5.3%. The same measure for `Cc1cc(C(=O)NC2(c3ccc(Br)cc3)CC2)n(C)n1`: 56.7%. Then `Cc1noc(C)c1CN(C)C(C)c1cccs1` (stereo unspecified), with -3.11%.

For `Cc1nc(C)n(Cc2cccc(NC(=O)N(C)CCC(C)O)c2)n1` (stereo unspecified), the cytotoxicity at 10 µM is -6.64%. Turning to `CCNC(=O)N1CCc2ccc(NC(=O)NCc3ccsc3)cc21`, the cytotoxicity at 10 µM was -11.8%.

In the case of `Cn1c(=O)[nH]c(=O)c2cc(C(=O)N3CCCC3C3CCCC3)cnc21` (stereo unspecified), the cytotoxicity at 10 µM was 14%.

With `Cc1nc(C2CCCN(C(=O)CN3CCCC3=O)C2)sc1C` (stereo unspecified), the cytotoxicity at 10 µM was -6.96%. On to `O=C(C1CCCc2[nH]ncc21)N1CCCCCC1` (stereo unspecified), for which the cytotoxicity at 10 µM came out at 4.65%. `NC(=O)c1ccc(N2CCCCC2)c(NC(=O)c2cncc(Br)c2)c1`: the cytotoxicity at 10 µM is -9.41%. The same measure for `CCCN1CCC(NC(=O)c2ccc(F)cc2I)CC1`: -11.8%. `COCc1cnc2n1CCN(C(=O)c1cc3cc(Cl)ccc3o1)C2C` (stereo unspecified): the cytotoxicity at 10 µM was -112%. Take `Cc1cccnc1CN1CCN(C[C@]2(O)CCCN3CCCC[C@@H]32)CC1`: the cytotoxicity at 10 µM was -0.418%. Regarding `CCOC(=O)C1(Cc2cccc(Cl)c2)CCCN(Cc2ncc[nH]2)C1` (stereo unspecified), the cytotoxicity at 10 µM was -5.22%. Consider `COc1ccc2[nH]nc(CN3CCN(Cc4cccc(F)c4)CC3)c2c1`, for which the cytotoxicity at 10 µM was -8.14%. Then `O=C(O)c1cn(CC2CCCN(c3nc4ccccc4s3)C2)nn1` (stereo unspecified), with -12.2%. Consider `Nc1nc(O)cc(N2CCC(c3cc(Cc4ccccc4)n[nH]3)CC2)n1`, for which the cytotoxicity at 10 µM was found to be 1.85%. Then `CC(=O)Nc1ccc(CN2CCc3[nH]cnc3C2c2nccn2C)cc1` (stereo unspecified), with -182%; and `CC(C)N1CCC(CC(=O)N2CCC(C(O)c3nccn3C)CC2)CC1` (stereo unspecified), with -0.153%. As to `COc1ccc(-c2noc(CN3CCN(c4cnccn4)CC3)n2)cc1`, the cytotoxicity at 10 µM came out at 6.58%. The same measure for `CN(CCC(C)(C)O)C(=O)C1CCC(=O)N(Cc2ccc(Cl)cc2)C1` (stereo unspecified): 7.67%. Then `Cc1ccc2[nH]c(=O)cc(C(=O)N[C@@H]3C[C@@H](CO)N(C)C3)c2c1`, with 5.43%.

On to `CC(=O)NCCc1nc(C(C)C)nn1-c1ccncc1C`, for which the cytotoxicity at 10 µM turned out to be 3.26%. The same measure for `CN1CCN2C[C@@H](NC(=O)c3nc4ccccc4[nH]3)C[C@H]2C1`: -0.159%; for `Cn1cc(CN2CCCC23CCN(c2nc4ccccc4s2)CC3)cn1`: 4.86%. For `OC1(CN2CCCCC2)CCN(c2nccc(C(F)(F)F)n2)C1` (stereo unspecified), the cytotoxicity at 10 µM was -7.07%. Take `Cc1nc(CCCNC(=O)c2coc(CN3CCOCC3)c2)sc1C`: the cytotoxicity at 10 µM was -2.11%.

For `COc1cccc(-c2noc(-c3ccc(NCCCN)nc3)n2)c1OC`, the cytotoxicity at 10 µM is -1.43%. On to `CSc1ccccc1C(=O)N1CCN(C)C2(CCC(=O)N(C)CC2)C1` (stereo unspecified), for which the cytotoxicity at 10 µM is 3.84%. Then `CNC(=O)c1sccc1S(=O)(=O)NC`, with 8.52%; and `O=S1(=O)CCC(n2cc(C3=CCN(CCc4ccccc4)CC3)cn2)C1` (stereo unspecified), with -2.64%; and `Cc1c(C(C)NC2CCN(C(C)C)CC2)cnn1-c1ccc(F)cc1F` (stereo unspecified), with -6.58%. The same measure for `CC(Cn1cccn1)NCc1csc2c1CCCC2` (stereo unspecified): -2.86%; for `O=C(C1CC1)N1CCc2c(ncnc2N2CCN3CCCC3C2)C1` (stereo unspecified): -13.6%; for `Cc1ccc(-c2cccc(-c3ccn(CCN4CCCC4)n3)c2)nn1`: -8.74%. The same measure for `CCCc1cc(C(=O)N(C)Cc2cccc3ncccc23)n(C)n1`: -0.758%. With `Cn1ccnc1-c1ccccc1C(=O)N1CCc2c(nc(N)[nH]c2=O)C1`, the cytotoxicity at 10 µM was -5.3%. Then `C[C@@H]1CN(C(=O)c2ccc(C#N)nc2)C[C@@]1(O)C1CC1`, with -28.8%; and `Cc1nnc(NC(=O)NCc2ccc(OC3CCCC3)nc2)s1`, with 0.141%. Regarding `CCc1c(C(=O)N2CCC(CC(N)=O)CC2)cnn1C(C)(C)C`, the cytotoxicity at 10 µM is 2.2%. As for `CC(O)CN1CCN(Cc2coc(-c3ccc(Cl)cc3)n2)CC1` (stereo unspecified), the cytotoxicity at 10 µM was -7.42%.

For `Cc1cnc(C(=O)N2CCCC(n3cccn3)C2)cn1` (stereo unspecified), the cytotoxicity at 10 µM is -0.29%. The same measure for `Cc1ccc(-n2nnc(C(=O)NCC(F)(F)F)c2C2CC2)cc1`: -6.94%.

Consider `Cc1cccc(CNCc2ccc(NC(=O)NC(C)C)cc2)c1`, for which the cytotoxicity at 10 µM was -3.03%. Regarding `FC(F)(F)c1ccc(CN2CCN(Cc3cscn3)CC2)cc1`, the cytotoxicity at 10 µM is -4.94%. `Cc1nc(CN2CCCC(NCc3c(C)nc4sccn34)C2)no1` (stereo unspecified): the cytotoxicity at 10 µM stood at 6.21%. Regarding `CC(C(=O)NCCCN1CCCCCC1=O)n1cncn1` (stereo unspecified), the cytotoxicity at 10 µM is -20.9%.

Consider `CN(Cc1cscn1)C1CCCN(Cc2noc(C3CC3)n2)C1` (stereo unspecified), for which the cytotoxicity at 10 µM is -2.77%. The same measure for `O=C(NCCn1ccnc1)c1cccc(F)c1`: -10%; for `Cc1nnc(NC(=O)NCc2ccc(N3CCN(C)CC3)nc2)s1`: -7.91%. The same measure for `Cc1cc(C)c(CNC(=O)N(C)Cc2sccc2C)c(=O)[nH]1`: -1.77%; for `CC(O)CN1CCN(Cc2cccc(C(=O)N(C)C)c2)CC1` (stereo unspecified): -3.93%. The same measure for `Cc1cc(CN2CCCC2Cn2cncn2)no1` (stereo unspecified): -10%; for `O[C@@H]1CN(Cc2ccc(F)c(F)c2)CC[C@H]1NCc1ccccn1`: 3.85%; for `CN(C)CCOCC1CN(C(=O)N2CCCC2)Cc2ccnn2C1` (stereo unspecified): 4.55%. With `CNC(=O)[C@H]1C[C@@H]2CN(S(=O)(=O)c3ccc(OC)cc3)C[C@@H]2N1C`, the cytotoxicity at 10 µM was -3.9%.

In the case of `Cc1nc(N2CCCC2)nc2c1CCN(Cc1nccn1C)CC2`, the cytotoxicity at 10 µM was -130%. Turning to `CCN1CCC(c2nc3ccc(NC4CCC4)cn3n2)CC1`, the cytotoxicity at 10 µM is -121%. Then `COCC1CC2(CCN(c3cccc(C)n3)CC2)CN1c1ncccn1` (stereo unspecified), with -108%; and `c1ccc(CN2CC[C@H]3[C@H]2CCN3c2ncccn2)nc1`, with 1.24%. Then `Cn1ccc(CN2CCC3(CC2)CC(Nc2cnccn2)CO3)n1` (stereo unspecified), with -2.66%; and `Cc1ccc(CN2C[C@@H]3CN(c4ncc(F)cn4)C[C@@H]3C2)cc1`, with 1.86%. For the compound `O=S1(=O)CCN(Cc2cccnc2)[C@H]2CCN(c3ncccn3)CC[C@H]21`, the cytotoxicity at 10 µM was -11.2%. Regarding `CCC1=N[C@@]2(CC[C@@H]3CN(Cc4ccccc4C)C[C@@H]32)C(=O)N1C`, the cytotoxicity at 10 µM is -107%. Then `Fc1ccc(CNCC2OCCc3cn(CC4CC4)nc32)cc1` (stereo unspecified), with 0.925%.
